In ChEMBL document CHEMBL4706687, “Synthesis and Pharmacological Evaluation of Novel Non-nucleotide Purine Derivatives as P2X7 Antagonists for the Treatment of Neuroinflammation” (J Med Chem, 2021):
Activity calls are given as the source filed them. The calls are words filed in the database; no cut-off is given here.

Assays:
[1] = molecular target: T1, P2X purinoceptor 7 (Rattus norvegicus) (UniProt Q64663); assay: Antagonist activity at rat P2X7 receptor expressed in Xenopus laevis oocytes assessed as reduction in ATP-induced channel currents at 100 uM by TEVC electrophysiology assay relative to control; type: cell-based; conditions: Oocyte, filed as antagonist
T1 sequence (whole entry): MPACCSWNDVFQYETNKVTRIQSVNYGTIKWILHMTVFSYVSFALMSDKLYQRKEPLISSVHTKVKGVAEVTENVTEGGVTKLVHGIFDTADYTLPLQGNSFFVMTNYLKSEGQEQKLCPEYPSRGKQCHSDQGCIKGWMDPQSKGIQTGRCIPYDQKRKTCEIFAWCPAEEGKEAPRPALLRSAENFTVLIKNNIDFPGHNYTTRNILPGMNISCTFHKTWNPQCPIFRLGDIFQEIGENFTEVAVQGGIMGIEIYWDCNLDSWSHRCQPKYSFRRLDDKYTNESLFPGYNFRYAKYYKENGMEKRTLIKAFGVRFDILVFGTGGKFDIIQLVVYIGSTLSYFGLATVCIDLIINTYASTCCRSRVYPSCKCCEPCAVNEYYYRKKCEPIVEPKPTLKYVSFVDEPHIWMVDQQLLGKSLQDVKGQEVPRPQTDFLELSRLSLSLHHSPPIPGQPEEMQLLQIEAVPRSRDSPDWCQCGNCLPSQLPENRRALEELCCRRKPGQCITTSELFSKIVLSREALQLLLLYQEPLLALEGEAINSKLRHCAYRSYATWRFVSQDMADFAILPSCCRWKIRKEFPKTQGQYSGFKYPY
Method in brief: (§1)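 Two-electrode voltage clamp at −70 mV in low divalent-cation solution, oocytes incubated 1–2 days at 16–18 °C after 50 nL cRNA injection: rP2X1 and rP2X4 at 0.5 mg/mL, rP2X2 0.1 mg/mL, rP2X7 25 μg/mL. ATP 10 μM for rP2X1 and rP2X2, 30 μM for rP2X4 and rP2X7. Compound applied 3 min without perfusion. Currents normalized to control; three oocytes from two frogs.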

[2] = molecular target: T2, P2X purinoceptor 2 (Rattus norvegicus) (UniProt P49653); assay: Antagonist activity at rat P2X2 receptor expressed in Xenopus laevis oocytes assessed as reduction in ATP-induced channel currents at 100 uM by TEVC electrophysiology assay relative to control; type: cell-based; conditions: Oocyte; method in brief: as §1
T2 sequence (whole entry): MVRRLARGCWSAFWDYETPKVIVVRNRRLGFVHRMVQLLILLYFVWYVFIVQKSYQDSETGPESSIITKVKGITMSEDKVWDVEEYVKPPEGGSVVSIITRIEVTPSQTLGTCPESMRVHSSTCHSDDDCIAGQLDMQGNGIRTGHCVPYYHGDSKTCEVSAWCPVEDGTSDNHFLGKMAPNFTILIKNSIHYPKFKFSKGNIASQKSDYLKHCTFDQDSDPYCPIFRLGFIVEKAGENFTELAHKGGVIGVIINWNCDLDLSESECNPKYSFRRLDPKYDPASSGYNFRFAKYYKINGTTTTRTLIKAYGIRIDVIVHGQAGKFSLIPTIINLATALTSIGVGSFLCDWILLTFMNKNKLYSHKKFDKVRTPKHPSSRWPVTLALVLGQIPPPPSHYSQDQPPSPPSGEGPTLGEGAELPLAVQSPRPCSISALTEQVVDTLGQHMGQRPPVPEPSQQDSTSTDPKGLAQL

inhibition [1]: Active | inhibition [2]: inactive
SMILES: O=C(Cn1cnc2c(Cl)ncnc21)c1ccc(Cl)cc1Cl
